Bioassay records: PubChem BioAssay, several laboratories
PLCg1 inh: PLC-gamma1 (human) inhibition, primary screen; 370,000 tested, 0.84% active; P19174; inhibition, % at 12.2 µM; purified PLC-gamma1, fluorogenic substrate, fluorescence; in the data active means inhibition above about 9.5%
Target sequence (P19174 whole entry, looked up): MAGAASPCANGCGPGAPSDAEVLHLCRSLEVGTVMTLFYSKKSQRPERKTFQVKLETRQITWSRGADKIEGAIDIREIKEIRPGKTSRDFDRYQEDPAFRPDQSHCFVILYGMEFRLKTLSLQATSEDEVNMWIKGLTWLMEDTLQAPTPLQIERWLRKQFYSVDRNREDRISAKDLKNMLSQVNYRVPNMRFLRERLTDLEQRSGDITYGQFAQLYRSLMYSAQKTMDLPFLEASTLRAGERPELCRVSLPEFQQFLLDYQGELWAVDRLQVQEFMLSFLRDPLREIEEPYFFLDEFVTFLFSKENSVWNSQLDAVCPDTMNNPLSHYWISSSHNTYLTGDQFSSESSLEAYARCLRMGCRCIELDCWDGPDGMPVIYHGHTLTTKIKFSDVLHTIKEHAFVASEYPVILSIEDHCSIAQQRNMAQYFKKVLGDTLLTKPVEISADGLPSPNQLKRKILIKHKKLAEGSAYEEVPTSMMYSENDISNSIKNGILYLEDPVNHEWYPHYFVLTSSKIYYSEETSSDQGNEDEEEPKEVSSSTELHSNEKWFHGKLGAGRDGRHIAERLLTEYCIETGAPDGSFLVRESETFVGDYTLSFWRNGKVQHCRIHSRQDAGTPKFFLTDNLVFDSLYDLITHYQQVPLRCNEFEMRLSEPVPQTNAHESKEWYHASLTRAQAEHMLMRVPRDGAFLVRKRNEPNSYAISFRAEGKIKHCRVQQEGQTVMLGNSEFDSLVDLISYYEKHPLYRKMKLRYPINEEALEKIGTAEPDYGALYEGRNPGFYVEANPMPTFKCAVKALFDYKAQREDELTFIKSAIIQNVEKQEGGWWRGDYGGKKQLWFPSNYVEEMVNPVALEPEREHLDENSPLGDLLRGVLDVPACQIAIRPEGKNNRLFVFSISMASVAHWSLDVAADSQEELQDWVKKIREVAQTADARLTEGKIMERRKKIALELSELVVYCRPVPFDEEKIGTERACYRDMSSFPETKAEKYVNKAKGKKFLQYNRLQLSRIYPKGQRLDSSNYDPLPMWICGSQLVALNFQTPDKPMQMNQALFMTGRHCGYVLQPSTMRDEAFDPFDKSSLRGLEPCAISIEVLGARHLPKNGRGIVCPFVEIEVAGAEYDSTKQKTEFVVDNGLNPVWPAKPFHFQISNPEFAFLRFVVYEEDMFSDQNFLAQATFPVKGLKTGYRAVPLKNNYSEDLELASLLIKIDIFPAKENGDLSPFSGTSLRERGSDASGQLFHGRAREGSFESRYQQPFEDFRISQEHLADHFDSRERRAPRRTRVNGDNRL
UCH37 DUB inh: blocks the human deubiquitinase UCH37. Q9Y5K5. purified proteasome/UCH37, Ub-AMC cleavage fluorescence. inhibition, % (no concentration beside the values). 330,000 tested, 0.33% active. AID 588478;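 active means mean inhibition over replicate wells above about 20%, limit read from the data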
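Material: Human UCH37 enzyme supplied as purified proteasome complex | Schedule: 30 min compound-proteasome preincubation then 25 min substrate reaction, room temperature | Detection: AMC fluorescence from Ub-AMC cleavage, excitation 355 nm, emission 460 nm | Benchmarks: Wells without proteasome as full block, compound-free enzyme plus substrate as uninhibited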
PLCb3 inh: inhibitors of human phospholipase C beta3; Purified PLC-beta3, fluorogenic substrate, fluorescence; inhibition, % at 12.2 µM; 370,000 tested, 0.18% active
Rpn11 inh: Rpn11 (human) deubiquitinase inhibition | O00487 | human 26S proteasome, Ub4-pepOG fluorescence polarization; 20S core pre-blocked with epoxomicin | inhibition, % at 20 µM | 360,000 tested, 0.59% active;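 active means inhibition at 20 µM, scaled to each plate's controls, above about 33%, limit read from the data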
PLCgamma1 ctr: PLC-gamma1 inhibition, counter-screen for PLC-beta3 hits; shares compounds with PLCg1 inh; 3,300 tested, 3.1% active; inhibition, % at 12.3 µM; purified PLC-gamma1, fluorogenic substrate, fluorescence; in the data active means inhibition above about 9.5%
PLCbeta3 conf: confirmation of human PLC-beta3 inhibitors | shares compounds with PLCg1 inh | inhibition, % at 12.3 µM | 3,300 tested, 1% active | purified PLC-beta3, fluorogenic substrate fluorescence
Numbers stand for hits; i = inactive; nt = not tested or not shown. Hits are enriched below; roughly 1.7% of the tested compounds scored in any of these assays. Unless noted, no stated cut-off is given here; in the data, active means inhibition above about 11%; inactive means the rest.

SMILES	PLCg1 inh	UCH37 DUB inh	PLCb3 inh	Rpn11 inh	PLCgamma1 ctr	PLCbeta3 conf
O=C(NCC1CCCO1)C1CCN(S(=O)(=O)c2cc(Cl)ccc2Cl)CC1 (stereo not drawn)	12.4	i	i	i	i	i
OC(CN1CCN(c2ncc(C(F)(F)F)cc2Cl)CC1)c1ccccc1 (stereo not drawn)	13	i	i	i	i	i
CC(=NNC(=O)c1cccc(F)c1)c1cccc(NC(=O)c2ccc(F)cc2)c1	nt	i	nt	nt	nt	nt
Cc1ccccc1OCC(=O)NN=Cc1cn(Cc2ccccc2)c2ccccc12	nt	i	nt	nt	nt	nt
COc1cccc(NC(=O)Nc2ccncc2)c1	i	i	11	i	i	i
CC(=O)Nc1cccc(-c2nnc3n2CC(C)S3)c1 (stereo not drawn)	15	i	i	i	i	i
Nc1ccc([N+](=O)[O-])cc1C(=O)NNC(=O)c1ccco1	9.7	i	i	i	i	i
Cc1nc2ccc(N=NC3=C(O)CC(C)(C)CC3=O)cc2s1	i	i	i	i	nt	nt
CC(C)(C)OC(=O)NCCCCCNC(=O)c1nc[nH]c1C(=O)NCC(=O)OCc1ccccc1	i	i	i	i	nt	nt
COC(=O)c1c(C)[nH]c(C(C)=O)c1C	11	i	i	i	i	i
O=C(Nc1cc(C(F)(F)F)ccc1N1CCOCC1)c1ccccc1	i	i	i	i	nt	nt
Cc1cc(C)cc(OCC(=O)NCC2CCCO2)c1 (stereo not drawn)	i	i	i	i	nt	nt
CCN(CC)C(=O)C1CCCN(Cc2ccc(N(C)C)cc2)C1 (stereo not drawn)	10.2	i	i	i	i	i
Cc1cccc(CCNC(=O)C2CCCN(S(=O)(=O)c3cccc4nsnc34)C2)c1 (stereo not drawn)	17	i	i	i	i	i
O=C(NC(=S)Nc1ccc([N+](=O)[O-])cc1)c1ccco1	13.0	nt	i	i	i	i
S=C(Nc1ccccc1Cl)N1CCC(c2ccccc2)C1 (stereo not drawn)	10.4	i	i	i	i	i
Fc1ccc(C=Nn2c(COc3ccccc3)n[nH]c2=S)cc1	nt	i	nt	nt	nt	nt
CCOC(=O)C1CCN(C(=O)CCn2c(=O)oc3ccccc32)CC1	9.6	nt	i	i	i	i
COc1cc(C=NNC(=O)C(Cc2c[nH]c3ccccc23)NC(=O)OCc2ccccc2)cc([N+](=O)[O-])c1O (stereo not drawn)	nt	i	nt	nt	nt	nt
O=C(C[C@H]1CC[C@H]2[C@@H](COC[C@@H](O)CN2C(=O)c2cnccn2)O1)NCc1ccc(Oc2ccccc2)cc1	i	nt	11.0	nt	i	i
CCOC(=O)C1CCN(C(=O)c2c(-c3c(F)cccc3Cl)noc2C)CC1	10.2	i	i	i	i	i
CC(C)c1cc(=O)n2[nH]c(SCc3ccccc3Cl)nc2n1	13.0	i	i	i	i	i
O=C(OCc1nnc(-c2ccc(Cl)cc2)o1)c1ccncc1	i	i	i	i	nt	nt
O=C(C1CCCN(Cc2ccc(Br)cc2)C1)N1CCCCC1 (stereo not drawn)	13.2	i	i	i	i	i
COC(=O)C(=NNc1ccccc1C)Sc1nnc(C(O)c2ccccc2)n1-c1ccccc1 (stereo not drawn)	nt	i	nt	nt	nt	nt
SMILES	PLCg1 inh	UCH37 DUB inh	PLCb3 inh	Rpn11 inh	PLCgamma1 ctr	PLCbeta3 conf
CC(=NOCC(=O)NC12CC3CC(CC(C3)C1)C2)c1cc2ccccc2o1	nt	i	nt	nt	nt	nt
COc1ccc(C(=O)NC(=S)Nc2cccc(NC(=O)c3ccco3)c2)cc1[N+](=O)[O-]	13.2	i	i	i	i	i
Cc1occc1C(=O)NN=C/C=C\c1ccccc1[N+](=O)[O-]	nt	i	nt	nt	nt	nt
COCCN(Cc1ccccc1)C(=S)Nc1ccc(Cl)cc1	12.7	i	i	i	i	i
Oc1c(Cl)cc(CN2CCOCC2)c2cccnc12	i	i	i	i	nt	nt
O=C1c2ccccc2C(=O)c2c1cccc2N1CCCC1	i	i	i	i	nt	nt
Cc1[nH]c2ccccc2c1/C=N/NC(=O)c1cccc([N+](=O)[O-])c1	i	nt	i	i	nt	nt
O=[N+]([O-])c1cc2c(cc1C=NNc1nc(Nc3ccccc3)nc(N3CCCCC3)n1)OCO2	nt	i	nt	nt	nt	nt
COc1cccc(CNn2c(-c3cccc(C)c3)nc3ccccc3c2=O)c1	i	i	11	i	i	i
Cc1ccc(C(OCC(O)CNCc2ccc(F)cc2)c2ccccc2)cc1 (stereo not drawn)	17.5	i	i	i	i	i
O=C(NN=Cc1cccnc1)C(O)c1ccccc1 (stereo not drawn)	nt	i	nt	nt	nt	nt
COc1ccc2cc(C=NNC(=O)c3c(Cl)cnn3C)c(Cl)nc2c1	nt	i	nt	nt	nt	nt
Cc1ccc(C(=O)NNC(=O)C2CCN(S(=O)(=O)c3ccc(C)cc3)CC2)cc1	i	i	i	i	nt	nt
CC(=NO)c1ccccc1C(=O)O	nt	i	nt	nt	nt	nt
CC(C)(C)OC(=O)NCc1cc(F)ccc1/C=C/S(=O)(=O)NC1CCCC1	9.8	nt	i	nt	i	i
CCOc1ccccc1NC(=O)Nc1ccncc1	9.8	i	i	i	i	i
Cc1nn(C)c(C)c1C=NN=C1CCC2C3CCc4cc(O)ccc4C3CCC12C (stereo not drawn)	nt	i	nt	nt	nt	nt
Cc1ccccc1OCC(=O)NN=C1SCC(=O)N1Cc1ccccc1	nt	i	nt	nt	nt	nt
COc1ccc(NS(=O)(=O)c2cn(C)nc2C)cc1	11.5	i	i	i	i	i
CCNC(=O)COc1cccc(C(=O)NCc2ccccc2)c1	i	i	i	i	nt	nt
C[C@@H](NC(=O)C[C@@H]1C[C@@H]2c3cc(NS(=O)(=O)c4ccc(F)cc4)ccc3O[C@@H]2[C@@H](CO)O1)c1ccccc1	i	nt	i	i	nt	nt
CCOc1ccc(Cl)cc1S(=O)(=O)N1CCN(c2ccc(C)c(C)c2)CC1	10	i	i	i	i	i
Cc1ccc(C2=NC(=O)/C(=C/c3cc(O)c(O)c(Br)c3)S2)cc1	i	i	i	i	nt	nt
COc1cc(C(=O)Nc2ccc3c(c2)C(=O)N(CCC(=O)O)C3=O)cc(OC)c1OC	11	i	i	i	9.5	i
COc1ccc(Br)cc1/C=N/n1c(COc2ccccc2)n[nH]c1=S	11	nt	i	i	i	i
SMILES	PLCg1 inh	UCH37 DUB inh	PLCb3 inh	Rpn11 inh	PLCgamma1 ctr	PLCbeta3 conf
O=C(CN1C(=O)NC2(CCCCCCC2)C1=O)NCc1ccc(Cl)cc1	12.0	i	i	i	i	i
Cc1cccc2cc(CN(Cc3ccco3)C(=O)Nc3cccc(C#N)c3)c(Cl)nc12	10.7	i	i	i	i	i
CN1N=C(/C=C/c2ccccc2)CCC1=O	i	i	i	i	nt	nt
CN(Cc1ccccc1)C(=O)CN1C(=O)NC2(CCCCCCC2)C1=O	12.7	i	i	i	i	i
COc1ccc(CN(C)Cc2ccccc2)c(OC)c1OC	11	i	i	i	i	i
CC(C)Oc1cccc(C(=O)NC(=S)Nc2ccc(Cl)c(C(=O)O)c2)c1	10.4	i	i	i	i	i
O=C(Oc1ccc(C=NNC(=O)c2ccccc2O)cc1)c1ccccc1	nt	i	nt	nt	nt	nt
CC(=O)N1CCc2ccccc2C1CC(=O)O (stereo not drawn)	11.3	i	i	i	i	i
COc1ccc(C=NNC(=S)SC)cc1OC	nt	i	nt	nt	nt	nt
Cc1cc(C)n(-c2nc3c(c(=O)[nH]c(=O)n3C)n2C(C)C)n1	i	i	14	i	i	i
